# This is a sample that favours compounds with a hit; in the whole collection about 4.7% have one here.
# HTR2A ag – agonists of mouse serotonin 5-HT2A receptor (HTR2A). CHO-K1 mHTR2A beta-arrestin complementation, luminescence; percent of 30 µM serotonin response. activation, % at 7.6 µM. 360,000 compounds, 0.66% hits;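 active = activation above a run cutoff, the mean activation of all tested compounds plus 3 SD, cut at about 14% in these data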
# GAA850 FXN act – frataxin GAA850 promoter activation. activation, % at 6 µM. HEK293 lucGAA850 FXN promoter luciferase reporter, 24 h; percent of 10 µM SAHA response. 360,000 compounds, 0.56% hits;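 active = activation above the average of all compounds screened plus 3 SD, cutoff fixed separately per campaign, cut at about 7.5% in these data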
# MC4R antag cAMP – antagonists of human melanocortin 4 receptor (MC4R) | MC4R-expressing cells, MTII-stimulated cAMP, LANCE TR-FRET | AID 540295 | 360,000 compounds, 0.48% hits | inhibition, % at 6.5 µM;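 active = inhibition above its plate's cutoff, the mean of tested wells on that plate plus 3 SD, cut at about 29% in these data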
# Target sequence (P32245 whole entry, looked up): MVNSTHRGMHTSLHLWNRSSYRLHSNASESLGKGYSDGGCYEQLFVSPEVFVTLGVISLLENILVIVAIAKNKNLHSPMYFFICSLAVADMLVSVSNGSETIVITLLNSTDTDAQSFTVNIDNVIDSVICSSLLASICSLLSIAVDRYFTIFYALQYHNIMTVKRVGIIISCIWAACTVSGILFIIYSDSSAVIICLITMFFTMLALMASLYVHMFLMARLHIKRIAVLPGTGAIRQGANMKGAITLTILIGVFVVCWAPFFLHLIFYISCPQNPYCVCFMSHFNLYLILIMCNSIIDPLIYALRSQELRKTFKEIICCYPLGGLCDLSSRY
#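 Material: human MC4R-expressing U2OS cells. Probe or stimulus: Melanotan II challenge. Dosing: 6.5 µM single dose. Times: 30-min compound, 1-h challenge, 1-h detection, room temperature. Technique: TR-FRET with Eu-cAMP and labeled anti-cAMP, 671 nm. Replication: singlicate.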
# MC4R ag barr – agonists of human melanocortin 4 receptor (MC4R) beta-arrestin. P32245. U2OS MC4R beta-arrestin complementation, luminescence; percent of melanotan II response, DMSO zero. activation, % at 8.9 µM. 360,000 compounds, 0.98% hits. AID 540308;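 active = activation above a per-plate cutoff, the mean activation of sample wells on that plate plus 3 SD, cut at about 8% in these data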
# AHR act – activates the human aryl hydrocarbon receptor; P35869; AHR-responsive luciferase reporter cells, luminescence; activation, % at 5 µM; 320,000 compounds, 2.5% hits; in the data active = activation above about 47%
# Hits are given with their value; n = inactive; x = no result given.
SMILES,HTR2A ag,GAA850 FXN act,MC4R antag cAMP,MC4R ag barr,AHR act
CCOC(=O)c1c(C)n(C)c2ccc(OC)c(NC(=O)CCN3CCSCC3)c12,n,n,n,n,65
CCCCCCCCN1C(=O)[C@H](CC(=O)NCCCOCCCC)C[C@@]2(C(=O)OCC)CCCC=C12,n,x,x,x,x
O=C(Nc1ccccc1)c1cc(N2CCOCC2)nc2ccccc12,n,n,n,n,58
CC1(C(=O)Nc2ccc3c(c2)OCO3)CCN1C(=O)C1CCCCC1 (centres undefined),n,n,n,n,x
CCOc1ccc(NC(=O)Nc2cc(-c3ccccc3)sc2C(=O)OC)cc1,n,n,n,n,47
CCOc1ccc(/C=C/C(=O)Nc2ccc(N3CCOCC3)cc2)cc1,n,n,n,8.9,n
Cn1ncc2c(Nc3ccc(Cl)cc3)ncnc21,n,n,n,n,n
O=C(NCC(c1cccs1)N1CCOCC1)C1CCN(S(=O)(=O)c2c(Cl)cccc2Cl)CC1 (centres undefined),n,n,n,n,n
c1ccc(CN2CCN(c3ncnc4c3[nH]c3ccccc34)CC2)cc1,24,n,n,n,n
Cc1ccc(C)c(S(=O)(=O)/N=C2\C=C(NS(=O)(=O)c3ccccc3)C(=O)c3ccccc32)c1,n,n,n,n,74.2
COc1ccc(C(C)(O)c2nc(-c3cccc(C(C)C)c3)cs2)cc1 (centres undefined),n,n,n,n,x
O=C(Nc1nc2ccccc2s1)c1cc(-c2ccco2)nc2ccccc12,n,n,n,n,56
COc1ccc(NC(=S)/N=C(\N)Nc2nc(C)c3ccccc3n2)cc1,n,n,n,n,65.5
CCOc1ncccc1C(=O)Nc1ccc(F)c(F)c1,n,n,n,n,60
Cc1ccc2cccc(NS(=O)(=O)c3ccccc3)c2n1,x,x,x,x,71.2
O=C(OC1CC2CC1[C@H]1CCCCN1C2=O)N1CCC(c2ccccc2)CC1 (some centres undefined),n,x,x,x,x
CN(C)S(=O)(=O)c1cccc(NC(=O)c2c[nH]c3ccccc23)c1,n,n,n,n,49.4
Nc1nc(NCc2ccc(Cl)cc2)nc(NCCO)c1[N+](=O)[O-],n,n,n,n,n
Nc1ccccc1N=Cc1ccc(-c2cccc(Cl)c2)o1,n,n,n,n,78
O=C(O)c1ccc(N/N=C/C2=C(N3CCOCC3)C(=C\c3ccccc3)/CC2)cc1,n,n,29,n,n
COc1ccc(N=Nc2ccc3ccccc3c2)c(O)c1,n,n,n,n,48.7
COc1ccccc1NC(=O)c1ccccc1SC,n,n,n,n,n
Cc1ccc(-c2nc3ncccc3o2)cc1NC(=O)c1ccccc1,n,n,n,n,n
COc1ccccc1NC(=O)c1sc2nc(C)cc(C)c2c1N,n,n,n,n,49.9
O=C1C2CCCN2C(c2ccccc2F)N1c1ccc(Cl)cc1 (centres undefined),n,n,n,n,52
SMILES,HTR2A ag,GAA850 FXN act,MC4R antag cAMP,MC4R ag barr,AHR act
CC(C)NS(=O)(=O)c1ccc(NC(=O)C(C)OC(=O)CCC2CCCC2)cc1 (centres undefined),n,n,n,8.4,n
O=c1c2ccccc2nc(/C=C/c2ccccc2)n1CCCO,n,n,n,n,n
COc1ccccc1C(=O)Nc1cccc2cccnc12,n,n,n,n,78
Cn1ncc(Cl)c1C(=O)Nc1nc2ccc(Cl)cc2s1,n,n,n,n,60
Cc1ccc(O)c(-c2cc(C(=O)Nc3cccnc3)[nH]n2)c1,n,n,n,n,59.8
COCCOc1ccc(C(F)(F)F)cc1NC(=O)COC(=O)c1cc[n+]([O-])cc1,n,n,n,n,n
COc1cc(NS(=O)(=O)c2ccc(NC(=O)/C=C/c3ccc([N+](=O)[O-])cc3)cc2)ncn1,n,n,n,n,n
CCOc1ccc(S(=O)(=O)N(C)CC(=O)NCc2ccccn2)cc1,n,n,n,n,n
COC(=O)Cn1c2ccccc2c2nc3ccccc3nc21,n,n,n,n,x
O=C(CSc1nnc(-c2ccncc2)n1Cc1ccco1)c1ccc(Cl)cc1,n,n,n,n,n
COc1cccc(-c2nn(C)c3sc(C(=O)N4CCN(c5ccccn5)CC4)cc23)c1,n,n,n,n,58
Cc1ccc(NC(=O)c2noc3c2CCCCC3)cc1C,n,n,n,n,n
CCc1sc(C(=O)Nc2ccc3c(c2)OCO3)cc1C,n,n,n,n,n
O=C(NNC(=O)c1cc2cc3ccccc3nc2s1)c1cccc(C(F)(F)F)c1,n,n,n,n,48.3
CN(C)CCCN(C(=O)CCc1ccccc1)c1nc2ccc(Br)cc2s1,n,n,n,9.5,n
Cc1ccc2c(c1)-c1nc3ccccc3cc1C2=NC1CCCCC1,n,n,n,n,78.8
CCOC(=O)C1=C(C)N=C2SCCC(=O)N2C1c1ccc(C(=O)OC)cc1 (centres undefined),n,n,n,n,n
Cn1nc(-c2ccccc2F)c2cc(C(=O)N3CCN(C(=O)c4ccco4)CC3)sc21,n,n,n,n,66
CCOC(=O)N(C)C[C@@H]1OCc2ccccc2-c2c(n(C)c3ccccc23)C(=O)N([C@H](C)CO)C[C@H]1C,n,n,n,n,x
Cc1ccc(-c2cc(=O)c3ccccc3[nH]2)cc1,n,n,n,n,50.0
COc1ccc(C(=O)C2CCCN(C(=O)c3csc(SC)n3)C2)cc1F (centres undefined),n,n,n,n,x
O=C(CN1CCCc2ccccc21)N/N=C/c1c(O)ccc2ccccc12,n,n,n,n,n
COc1ccc(C(CNC(=O)CSc2ccccc2F)N2CCOCC2)cc1 (centres undefined),n,n,n,n,n
COc1cccc(CN(C(=O)c2cccs2)C2CCS(=O)(=O)C2)c1 (centres undefined),n,n,n,n,n
O=C(/C=C/c1ccco1)Nc1cccc2cccnc12,n,n,n,n,47.7
SMILES,HTR2A ag,GAA850 FXN act,MC4R antag cAMP,MC4R ag barr,AHR act
C[C@@H]1CN([C@@H](C)CO)C(=O)c2cccc(NS(C)(=O)=O)c2O[C@H]1CN(C)CC1CCCCC1,n,n,n,n,n
O=C(NCCCN1CCc2ccccc2C1)Nc1ccc(Br)cc1,n,n,n,n,61
COc1ccc(OC)c2sc(N(CCCN(C)C)C(=O)CCS(=O)(=O)c3ccccc3)nc12,n,31,n,n,n
COc1cc2cc(-c3ccc(OC)c(OC)c3C)nc(N)c2cc1OC,n,n,n,n,n
Cc1c(C(=O)NCc2ccc3c(c2)OCO3)sc(=O)n1Cc1cccc(F)c1,n,n,n,n,x
Cc1cccc(-c2nc(NCCCN3CCOCC3)c3ccccc3n2)c1,n,n,n,n,51.8
CC(C#N)(NC(=O)CN1CCN(S(=O)(=O)c2ccccc2C#N)CC1)C1CC1 (centres undefined),n,n,n,n,n
COc1ccccc1/C=C/C(=O)NCCc1ccccn1,n,n,n,n,63.3

# Screening results: PubChem BioAssay, The Scripps Research Institute Molecular Screening Center
